This passage reports viability, differential viability (reversal) and inhibition results from PubChem BioAssay.

Activity calls are given as the source filed them.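 How the source made its calls, unless noted: active means viability at or below 10% of carrier control in both of two separate runs; inconclusive means viability at or below 10% in only one of the two runs; inactive means the rest.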

The term viability denotes a read-out of living cells in per cent, often relative to untreated cells. As a reminder, the inhibition is the change of the read-out against control, counted positive when it falls.

Assay [1] in a line: reduced viability of SK-BR-3 breast cancer cells – cell-based, 24 h, human, pilot screen (AID 572).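 Further: compound exposure lasted between 18 and 24 h rather than exactly 24 h; 100% = carrier-treated control wells.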 As to conditions: SK-BR-3 viability, CellTiter-Glo luminescence, at 10 µM, stronger effect = lower value.
Assay [2] in a line: HUVEC growth inhibition – cell-based, human, primary screen (AID 575;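 active means viability at or below 30% in both replicate assays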;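 further: 100% = median of untreated cell wells with 0.1% DMSO on each plate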). As to conditions: HUVEC proliferation, CellTiter-Glo luminescence, 72 h; at 10 µM; stronger effect = lower value. The gist of the method:
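Material: primary human umbilical vein endothelial cells / Schedule: 72 h exposure, 37 °C, 5% CO2, 30 min RT equilibration / Signal: ATP-based CellTiter-Glo luminescent read / Read-out basis: percent of median DMSO-control luminescence / Control set: 32 DMSO-only cell-control wells (high), 32 MePR drug-control wells (low) per plate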
(In general: In ATP-based viability assays light output follows the ATP content of the culture.)

Assay [3] can be described thus: H69AR cell proliferation blockers – human, duplicate replicates, primary screen (AID 580;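 active means viability at or under a set limit in both replicates, limit being median viability minus 3 SD, cut at about 48% in these data, passing the limit was not always enough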;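 further: 100% = mean luminescence of untreated wells and 0% = no signal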). Conditions: H69AR lung tumor cells viability, ATP luminescence, 72 h; at 10 µM; stronger effect = lower value.
Assay [4] can be described thus: MRP1 drug-resistance reversers in H69AR cells – cell-based, doxorubicin co-treatment, pilot screen (AID 601;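 active means viability loss from added drug above about 55%, and viability with drug at most 40%, in both replicates, limit read from the data, passing the limit was not always enough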). As to conditions: CellTiter-Glo, 72 h, at 10 µM; for differential viability (reversal): stronger effect = higher value.
Assay [5] is described as follows: yeast transport mutant growth inhibition pilot in 384-well plates, post-Golgi transport modulator project (AID 636; in the data active means inhibition above about 31%). Conditions: absorbance 615 nm, about 18 h, stronger effect = higher value.
Assay [6] in a line: growth suppression of yeast trafficking mutant, preliminary HTS, modulators of trafficking downstream of Golgi apparatus project, 1536-format plate, OD 615 nm (AID 637; in the data active means inhibition above about 30%). As to conditions: yeast transport mutant growth, absorbance 615 nm, 18 h; stronger effect = higher value.
[7] abbreviates: H69AR cells + 2 uM doxorubicin, measured here: viability with 2 uM doxorubicin, stronger effect = lower value.
[8] abbreviates: H69AR cells, compound alone cytotoxicity.

In the case of `O=C(Nc1ccc2oc(=O)ccc2c1)c1cccnc1`, the viability in assay [1] was 111% (inactive); in assay [2] it was 107% (inactive); in assay [3], 98.9% (inactive); in assay [4] (setting [7]) it was 84.2%; in assay [4] (setting [8]) it was 98.9%. Further, in assay [4] (H69AR cells + 2 uM doxorubicin), the differential viability (reversal) is 14.6% (inactive). Besides, the inhibition in assay [5] is -4.38% (inactive); in assay [6] it was -0.18% (inactive).

For the compound `COc1cccc(NC(=O)CC2SC(=Nc3ccccc3)NC2=O)c1` (centres undefined), the viability is 70% (inactive) in assay [1]; 106% (inactive) in assay [2]; 92% (inactive) in assay [3]; 98.9% in assay [4] (setting [7]); 92% in assay [4] (setting [8]). Also, the differential viability (reversal) in assay [4] (H69AR cells + 2 uM doxorubicin) is -6.89% (inactive). In addition, the inhibition was -6.35% (inactive) in assay [5] and -1.27% (inactive) in assay [6].

Consider `CCc1ccc(Nc2cc(=O)n(C3CCCCC3)c(=O)[nH]2)cc1`, for which the viability in assay [1] was 136% (inactive); in assay [2], 44% (inactive); in assay [3], 18.3% (active); in assay [4] (setting [7]) it was 50.4%; in assay [4] (setting [8]), 18.3%. Further, the differential viability (reversal) in assay [4] (H69AR cells + 2 uM doxorubicin) is -32.1% (inactive). The inhibition was -3.65% (inactive) in assay [5] and -13% (inactive) in assay [6].

On to `CCn1c(SCC(N)=O)nnc1-c1ccc(S(=O)(=O)N2CCN(C)CC2)cc1`, for which the viability in assay [1] was 97% (inactive); in assay [2], 105% (inactive); in assay [3], 95.8% (inactive); in assay [4] (setting [7]) it was 86.6%; in assay [4] (setting [8]), 95.8%. Besides, the differential viability (reversal) in assay [4] (H69AR cells + 2 uM doxorubicin) was 9.21% (inactive). In addition, the results for the inhibition in assay [5] and in assay [6] were 2.93% (inactive) and 6.73% (inactive), respectively.

Turning to `CCOC(=O)c1[nH]c(CSc2nnc(-c3ccncc3)n2CCOC)c(C(=O)OCC)c1C`, the viability was 94% (inactive) in assay [1]; 96.7% (inactive) in assay [2]; 94.8% (inactive) in assay [3]; 90.6% in assay [4] (setting [7]); 94.8% in assay [4] (setting [8]). Further, the differential viability (reversal) in assay [4] (H69AR cells + 2 uM doxorubicin) is 4.23% (inactive). For the same compound, the figures for the inhibition in assay [5] and in assay [6] were -5.19% (inactive) and 1.31% (inactive), respectively.

Regarding `N#Cc1c(N)oc(-c2cccs2)c1-c1cccs1`, the viability in assay [1] was 107% (inactive); in assay [2], 107% (inactive); in assay [3], 95% (inactive); in assay [4] (setting [7]), 93.2%; in assay [4] (setting [8]), 95%. Moreover, the differential viability (reversal) in assay [4] (H69AR cells + 2 uM doxorubicin) is 1.77% (inactive). Moreover, the inhibition was -6.93% (inactive) in assay [5] and -3.82% (inactive) in assay [6].

Take `Cc1ccc(S(=O)(=O)N2CCN(C(=O)c3cc(=O)[nH]c4ccccc34)CC2)c(C)c1`: the viability was 66% (inactive) in assay [1]; 82.8% (inactive) in assay [2]; 83.3% (inactive) in assay [3]; 79.8% in assay [4] (setting [7]); 83.3% in assay [4] (setting [8]). Moreover, the differential viability (reversal) in assay [4] (H69AR cells + 2 uM doxorubicin) was 3.45% (inactive). Further, the values for the inhibition in assay [5] and in assay [6] were -9.04% (inactive) and 2.74% (inactive), respectively.

Consider `CCOCCn1c(CN2CCC(Cc3ccccc3)CC2)nc2c1c(=O)n(C)c(=O)n2C`, for which the viability is 61% (inactive) in assay [1]; 89.7% (inactive) in assay [2]; 87.7% (inactive) in assay [3]; 58% in assay [4] (setting [7]); 87.7% in assay [4] (setting [8]). For the same compound, the differential viability (reversal) in assay [4] (H69AR cells + 2 uM doxorubicin) is 29.8% (inactive). Besides, the inhibition in assay [5] was -8.22% (inactive); in assay [6] it was 3.55% (inactive).

As to `O=c1[nH]c(N2CCCCC2)nc2c1CCCC2`, the viability in assay [1] is 95% (inactive); in assay [2], 96.2% (inactive); in assay [3], 95.8% (inactive); in assay [4] (setting [7]) it was 90.5%; in assay [4] (setting [8]) it was 95.8%. In addition, the differential viability (reversal) in assay [4] (H69AR cells + 2 uM doxorubicin) was 5.24% (inactive). The inhibition in assay [5] is -4.05% (inactive); in assay [6], 15.3% (inactive).

On to `Cc1c(Cl)cccc1NC(=O)CCN1CCCCCC1`, for which the viability is 116% (inactive) in assay [1]; 103% (inactive) in assay [2]; 88.3% (inactive) in assay [3]; 86.2% in assay [4] (setting [7]); 88.3% in assay [4] (setting [8]). The differential viability (reversal) in assay [4] (H69AR cells + 2 uM doxorubicin) was 2.1% (inactive). Moreover, the results for the inhibition in assay [5] and in assay [6] were -6.85% (inactive) and 5.64% (inactive), respectively.

Consider `COc1ccccc1OCCCn1c(=O)oc2ccccc21`, for which the viability is 154% (inactive) in assay [1]; 90.1% (inactive) in assay [2]; 98.2% (inactive) in assay [3]; 86.3% in assay [4] (setting [7]); 98.2% in assay [4] (setting [8]). Besides, the differential viability (reversal) in assay [4] (H69AR cells + 2 uM doxorubicin) was 11.9% (inactive). Also, the inhibition in assay [5] was -1.56% (inactive); in assay [6] it was 2.79% (inactive).

Regarding `CC(=O)c1n[nH]nc1NC(=O)c1ccccc1`, the viability in assay [1] was 120% (inactive); in assay [2], 97.6% (inactive); in assay [3], 89.9% (inactive); in assay [4] (setting [7]), 96.6%; in assay [4] (setting [8]) it was 89.9%. Besides, in assay [4] (H69AR cells + 2 uM doxorubicin), the differential viability (reversal) was -6.65% (inactive). The results for the inhibition in assay [5] and in assay [6] were -1.69% (inactive) and 0.16% (inactive), respectively.

Take `S=C(c1ccc(N2CCOCC2)cc1)N1CCCCC1`: the viability in assay [1] was 103% (inactive); in assay [2], 105% (inactive); in assay [3], 93.5% (inactive); in assay [4] (setting [7]) it was 89.2%; in assay [4] (setting [8]) it was 93.5%. Besides, the differential viability (reversal) in assay [4] (H69AR cells + 2 uM doxorubicin) is 4.23% (inactive). Also, the inhibition in assay [5] is -5.48% (inactive); in assay [6], -8.87% (inactive).

Take `CCCCCCn1c(CN2CCCC(C)C2)nc2c1c(=O)n(C)c(=O)n2C` (centres undefined): the viability in assay [1] was 57% (inactive); in assay [2], 111% (inactive); in assay [3] it was 101% (inactive); in assay [4] (setting [7]), 93.1%; in assay [4] (setting [8]), 101%. In addition, the differential viability (reversal) in assay [4] (H69AR cells + 2 uM doxorubicin) was 7.51% (inactive). Also, the inhibition in assay [5] is -7.12% (inactive); in assay [6], 2.36% (inactive).

Take `Cc1cc(O)c(NC(=O)c2ccc(Br)o2)cc1C`: the viability in assay [1] was 98% (inactive); in assay [2], 71% (inactive); in assay [3], 73.2% (inactive); in assay [4] (setting [7]), 88.2%; in assay [4] (setting [8]), 73.2%. Further, in assay [4] (H69AR cells + 2 uM doxorubicin), the differential viability (reversal) was -15% (inactive). The inhibition is -6.08% (inactive) in assay [5] and 1.5% (inactive) in assay [6].

With `COc1ccc(NS(=O)(=O)c2ccc(N)cc2)nn1`, the viability in assay [1] is 91% (inactive); in assay [2], 100% (inactive); in assay [3], 104% (inactive); in assay [4] (setting [7]), 95.3%; in assay [4] (setting [8]) it was 104%. The differential viability (reversal) in assay [4] (H69AR cells + 2 uM doxorubicin) is 8.44% (inactive). The results for the inhibition in assay [5] and in assay [6] were -0.78% (inactive) and 0% (inactive), respectively.

Consider `Cc1cc(C(=O)Nc2c(F)cc(F)cc2Br)no1`, for which the viability in assay [1] is 99% (inactive); in assay [2] it was 91.9% (inactive); in assay [3], 98.2% (inactive); in assay [4] (setting [7]), 98.4%; in assay [4] (setting [8]), 98.2%. The differential viability (reversal) in assay [4] (H69AR cells + 2 uM doxorubicin) was -0.16% (inactive). Also, the inhibition in assay [5] was -6.16% (inactive); in assay [6] it was 4.03% (inactive).

`CC(=O)OCC(=O)[C@H]1CC[C@H]2[C@@H]3CCC4=CC(=O)CC[C@]4(C)[C@H]3CC[C@]12C`: the viability was 86% (inactive) in assay [1]; 39.2% (inactive) in assay [2]; 102% (inactive) in assay [3]; 102% in assay [4] (setting [7]); 102% in assay [4] (setting [8]). In assay [4] (H69AR cells + 2 uM doxorubicin), the differential viability (reversal) was -0.2% (inactive). For the same compound, the inhibition is -0.91% (inactive) in assay [5] and -3.5% (inactive) in assay [6].
